These results are taken from ChEMBL document CHEMBL3526035, “Role of the intestinal peptide transporter PEPT1 in oseltamivir absorption: in vitro and in vivo studies” (Drug Metab Dispos, 2012).

Molecules are shown by their SMILES.

Data set [1] can be described thus: Cmax in adult fasted Sprague-Dawley rat at 30 mg/kg, po administered as water solution by HPLC-tandem mass spectrometry. In kind it is ADME, organism-based. More on the design: dose 30 mg/kg, route oral. The settings on record: in vivo. The gist of the method: (§1)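 Adult cannulated Sprague-Dawley rats, fasted (from 6 h predose) or fed, dosed orally at 30 mg/kg (10 ml/kg), 3 per group. Serial jugular plasma with dichlorvos stabilisation, measured by LC-MS/MS. Cmax read graphically from the concentration-time profile.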

Data set [2] in a line: Tmax in adult fasted Sprague-Dawley rat at 30 mg/kg, po administered as solution in bovine milk by HPLC-tandem mass spectrometry. The format is ADME, organism-based. The settings on record: in vivo. More on the design: dose 30 mg/kg, route oral. The gist of the method: (§2)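 Male Sprague-Dawley rats (7–8 weeks, 243–283 g) had jugular-vein cannulas and 3 days' recovery. Fasting ran from 6 h predose through the 6 h study. Three rats per vehicle received 30 mg/kg oral (10 ml/kg). Blood was sampled 0.25–6 h into K2EDTA tubes with dichlorvos. Plasma was assayed by HPLC-MS/MS (0.1–500 µg/l). Tmax was read graphically (noncompartmental).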

A short description of data set [3]: Cmax in adult fasted Sprague-Dawley rat at 30 mg/kg, po administered as 125 mM aqueous Gly-Sar solution by HPLC-tandem mass spectrometry. More on the design: dose 30 mg/kg, route oral. The following applies: in vivo. In kind it is ADME, organism-based. A digest of the protocol:
as §1

Data set [4] can be described thus: Tmax in adult fasted Sprague-Dawley rat at 30 mg/kg, po administered as 125 mM aqueous Gly-Sar solution by HPLC-tandem mass spectrometry. The format is ADME, organism-based. More on the design: dose 30 mg/kg, route oral. The settings on record: in vivo. The gist of the method: as §2
Data set [5] can be described thus: AUC(0 to infinity) in adult fasted Sprague-Dawley rat at 30 mg/kg, po administered as 125 mM aqueous Gly-Sar solution by HPLC-tandem mass spectrometry. In kind it is ADME, organism-based. More on the design: time infinity, dose 30 mg/kg, route oral. The following applies: plasma. The gist of the method:
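Adult male Sprague-Dawley rats (243-283 g), jugular-cannulated, fasted from 6 h before dosing through the 6-h study. Given 30 mg/kg orally (free base) at 10 ml/kg, n=3/group. Blood sampled at 0.25-6 h into K2EDTA with dichlorvos esterase inhibitor. Plasma assayed by LC-MS/MS (0.1-500 μg/l). Noncompartmental analysis: linear-trapezoid AUC; infinity extrapolation via log-linear terminal λz.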

Data set [6] can be described thus: Tmax in adult fed Sprague-Dawley rat at 30 mg/kg, po administered as water solution by HPLC-tandem mass spectrometry. The following applies: in vivo. More on the design: dose 30 mg/kg, route oral. The format is ADME, organism-based. A digest of the protocol: (§3)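 Cannulated adult male Sprague-Dawley rats with chow ad libitum, 3 per vehicle, were given oral 30 mg/kg (10 ml/kg). Plasma analysis was by HPLC-MS/MS, with Tmax taken graphically from concentration-time profiles.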

The nature of data set [7]: Drug uptake in CHOK1 cells expressing human PEPT1 at 5 to 100 uM after 10 mins by HPLC coupled with radiodetection analysis. The format is ADME, cell-based, Cricetulus griseus. The settings on record: chinese hamster, cho-k1, 10 min.
Data set [8] in a line: AUC(0 to infinity) in adult fed Sprague-Dawley rat at 30 mg/kg, po administered as solution in bovine milk by HPLC-tandem mass spectrometry. In kind it is ADME, organism-based. More on the design: time infinity, dose 30 mg/kg, route oral. The settings on record: in vivo. The gist of the method:
(§4)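 Sprague-Dawley males, 7-8 weeks, 243-283 g, jugular-cannulated, 3 days' recovery; fed (chow ad libitum). Single oral dose of 30 mg/kg (free base) at 10 ml/kg; 3 rats/group. Jugular blood taken at 0.25-24 h into K2EDTA with dichlorvos, kept on ice. Plasma analysed by validated LC-MS/MS (0.1-500 μg/l). Noncompartmental analysis; AUC by linear trapezoid, AUC0-∞ extrapolated using λz.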

The nature of data set [9]: Cmax in adult fed Sprague-Dawley rat at 30 mg/kg, po administered as 125 mM aqueous Gly-Sar solution by HPLC-tandem mass spectrometry. The following applies: in vivo. In kind it is ADME, organism-based. More on the design: dose 30 mg/kg, route oral. The gist of the method: as §1
A short description of data set [10]: Tmax in adult fed Sprague-Dawley rat at 30 mg/kg, po administered as 125 mM aqueous Gly-Sar solution by HPLC-tandem mass spectrometry. The settings on record: in vivo. More on the design: dose 30 mg/kg, route oral. The format is ADME, organism-based. The gist of the method:
as §3

The nature of data set [11]: AUC(0 to 24 hrs) in adult fed Sprague-Dawley rat at 30 mg/kg, po administered as 125 mM aqueous Gly-Sar solution by HPLC-tandem mass spectrometry. More on the design: time < 24 hr, dose 30 mg/kg, route oral. The settings on record: plasma. In kind it is ADME, organism-based. A digest of the protocol: as §4
The nature of data set [12]: AUC(0 to 5 hrs) in juvenile fasted Sprague-Dawley rat at 30 mg/kg, po administered as water solution by HPLC-tandem mass spectrometry. The settings on record: plasma. The format is ADME, organism-based. More on the design: time < 5 hr, dose 30 mg/kg, route oral. A digest of the protocol:
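7-day-old Sprague-Dawley pups (9.7-18.9 g, both sexes), 15 per group. Given 30 mg/kg by oral gavage (10 ml/kg); breast-fed pups stayed with dams, fasted pups were removed 8 h before dosing. Blood taken by cardiac puncture under isoflurane at 0.25, 0.5, 1, 2 and 5 h, n=3 per time point (composite design). Dichlorvos-treated plasma assayed by LC-MS/MS; AUC0-5h by noncompartmental analysis.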

Data set [13] can be described thus: Tmax in juvenile fasted Sprague-Dawley rat at 30 mg/kg, po administered as 125 mM aqueous Gly-Sar solution by HPLC-tandem mass spectrometry. In kind it is ADME, organism-based. More on the design: dose 30 mg/kg, route oral. The settings on record: in vivo. A digest of the protocol:
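Seven-day-old Sprague-Dawley pups, males and females, 15 per group, were gavaged with 30 mg/kg (10 ml/kg). Breast-fed pups stayed with their dams; fasted pups were removed from 8 h predose through 5 h. Cardiac blood was drawn under isoflurane at 0.25, 0.5, 1, 2 and 5 h (composite, n=3/time point), with dichlorvos added. Plasma was analyzed by HPLC-MS/MS and Tmax read graphically.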

A short description of data set [14]: Terminal half life in healthy human at 150 mg, po administered as single dose by HPLC-tandem mass spectrometry under fasting conditions. In kind it is ADME, organism-based. The following applies: in vivo, read-out: beta t1/2 (converted). A digest of the protocol:
(§5)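 Open-label crossover food-effect study in 18 healthy volunteers (9 male, 9 female, mean age 26). Each received a single 150 mg oral dose of the marketed formulation, once fasting from midnight and once after a high-fat, high-calorie breakfast, separated by a 7–10 day washout. Plasma and urine were collected over 0–72 h and assayed by HPLC-MS/MS for oseltamivir and carboxylate.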

Data set [15] can be described thus: Drug uptake in CHOK1 cells expressing human PEPT1 by HPLC coupled with radiodetection analysis in presence of KH and Hanks' balanced salt solution. The format is ADME, cell-based, Cricetulus griseus. The settings on record: chinese hamster, cho-k1. A digest of the protocol:
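Accumulation of [14C]oseltamivir or its carboxylate in CHO-PEPT1 versus CHO-K1 cells. Conditions varied: KH buffer (with MES) or Hanks' balanced salt solution, pH 5 or 6 readjusted after substrate addition, 30 s to 15 min at 37°C. Uptake was quenched with ice-cold PBS-BSA, followed by Triton X-100 lysis, scintillation counting, and BCA protein normalization. HPLC-radiodetection checked ester stability.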

Data set [16] is described as follows: Drug excretion in healthy human urine assessed as unchanged drug level at 150 mg, po administered as single dose by HPLC-tandem mass spectrometry under fed conditions. In kind it is ADME, organism-based. The settings on record: read-out: Drug excretion. The gist of the method:
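Open-label crossover in 18 healthy volunteers (9 male, 9 female, mean age 26). Each received marketed oseltamivir 150 mg orally, once fasted from midnight and once after a high-fat, high-calorie breakfast, with a 7-10 day washout. Plasma and urine collected over 0-72 h and analysed by HPLC-MS/MS. AUC and Cmax compared after log transformation.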

A short description of data set [17]: Renal clearance in healthy human at 150 mg, po administered as single dose by HPLC-tandem mass spectrometry under fed conditions. The format is ADME, organism-based, Kidney. The settings on record: in vivo. A digest of the protocol:
as §5

Take `CCC(CC)O[C@@H]1C=C(C(=O)O)C[C@H](N)[C@H]1NC(C)=O` [OSELTAMIVIR CARBOXYLATE]: the Cmax in data set [1] turned out to be 2290 ng/mL; in data set [3], 2560 ng/mL; in [9], 693 ng/mL. Moreover, the Tmax worked out at 115 min in data set [2]; 70.2 min in [4]; 45 min in data set [6]; 85.2 min in [10]; 120 min in [13]. Besides, the AUC(0-inf) in data set [5] is 8860 ng·h/mL; in data set [8], 6340 ng·h/mL. For the same molecule, the Drug uptake entry in data set [7] and in [15] was “Active” throughout. This molecule registered an AUC(0-t) at 24 h in data set [11] of 4860 ng·h/mL. The AUC(0-t) at 5 h in data set [12] is 12100 ng·h/mL. Besides, in data set [14], the half-life was 412 min. Moreover, the dose excreted in data set [16] was 55.5%. In data set [17], this molecule gave a CL renal of 218 mL/min.
As for `CCOC(=O)C1=C[C@@H](OC(CC)CC)[C@H](NC(C)=O)[C@@H](N)C1` [OSELTAMIVIR], the Cmax stood at 1690 ng/mL in data set [1], 2070 ng/mL in data set [3] and 926 ng/mL in data set [9]. For the same molecule, the Tmax in data set [2] was 30 min; in data set [4] it was 15 min; in data set [6], 24.6 min; in data set [10], 39.6 min; in data set [13], 30 min. For the same molecule, the AUC(0-inf) in data set [5] was found to be 3810 ng·h/mL; in data set [8], 2810 ng·h/mL. Besides, the Drug uptake result in [7] and in [15] was “Active” each time. The same molecule came in with an area under the curve AUC(0-t) at 24 h in data set [11] of 2830 ng·h/mL. In data set [12], this molecule returned an AUC(0-t) at 5 h of 29500 ng·h/mL. Also, the half-life in data set [14] was 96.6 min. Besides, the dose excreted in data set [16] amounted to 4.32%. Further, in data set [17], the CL renal is 385 mL/min.
